TRPC4 block: inhibitors of mouse TRPC4 channel. actives 0.39% (n = 300,000). B-score at 10 µM. HEK293 TRPC4beta/mu-opioid, DAMGO-evoked Fluo4 calcium flux; active compounds read low. AID 2247;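 active = B-score over 3 SD under the library average, no early fluorescence shift, positive overall ratio signal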
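Material: HEK293 cells with stable TRPC4beta plus mu-opioid receptor expression / Probe or stimulus: DAMGO in two steps, submaximal then maximal / Compound: single concentration per test compound / Technique: kinetic Fluo4 fluorescence imaging of calcium influx / Read-out: per-well B score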
TRPC6 act: activators of mouse TRPC6 channel. HEK293-TRPC6 membrane potential dye fluorescence; active compounds read high. B-score at 10 µM. actives 0.13% (n = 310,000);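 active = B-score of the integrated fluorescence ratio above library mean plus 3 SD, and starting fluorescence ratio within library mean plus 5 SD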;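 note: higher score means more depolarization so channel activation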
Target sequence (Q61143 whole entry, looked up): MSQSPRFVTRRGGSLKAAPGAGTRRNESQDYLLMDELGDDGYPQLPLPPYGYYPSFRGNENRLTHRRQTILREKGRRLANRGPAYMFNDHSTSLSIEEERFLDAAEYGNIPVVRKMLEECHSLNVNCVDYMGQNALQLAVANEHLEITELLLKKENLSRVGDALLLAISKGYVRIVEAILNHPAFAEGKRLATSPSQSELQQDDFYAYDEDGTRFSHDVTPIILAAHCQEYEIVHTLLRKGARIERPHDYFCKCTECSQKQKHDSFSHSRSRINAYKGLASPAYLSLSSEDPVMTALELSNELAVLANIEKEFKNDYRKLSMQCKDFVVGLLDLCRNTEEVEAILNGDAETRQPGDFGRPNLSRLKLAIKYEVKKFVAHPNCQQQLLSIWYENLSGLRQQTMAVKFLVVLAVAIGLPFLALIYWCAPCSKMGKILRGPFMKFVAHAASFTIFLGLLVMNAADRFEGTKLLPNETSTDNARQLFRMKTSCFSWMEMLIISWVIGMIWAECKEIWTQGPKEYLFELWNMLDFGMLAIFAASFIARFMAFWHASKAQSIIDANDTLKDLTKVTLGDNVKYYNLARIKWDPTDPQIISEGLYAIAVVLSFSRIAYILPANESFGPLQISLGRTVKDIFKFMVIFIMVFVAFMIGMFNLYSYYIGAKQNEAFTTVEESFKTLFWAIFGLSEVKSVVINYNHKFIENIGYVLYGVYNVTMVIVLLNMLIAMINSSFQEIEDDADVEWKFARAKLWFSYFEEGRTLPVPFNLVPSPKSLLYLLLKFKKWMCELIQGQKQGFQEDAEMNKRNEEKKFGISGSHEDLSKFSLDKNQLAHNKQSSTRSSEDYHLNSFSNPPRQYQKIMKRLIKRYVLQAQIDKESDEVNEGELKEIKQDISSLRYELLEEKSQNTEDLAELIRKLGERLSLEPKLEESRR
TRPC4 agonist: TRPC4 (mouse) channel activation; B-score at 10 µM; actives 0.49% (n = 310,000); AID 2237; HEK293 TRPC4beta/mu-opioid, Fluo4 calcium fluorescence; active compounds read high;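 active = B-score above 5 SD of library B-scores, and initial fluorescence ratio not above library mean plus 5 SD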;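 note: positive B-score marks a calcium rise read as TRPC4 activation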
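Material: HEK293 stable line with TRPC4beta plus mu-opioid receptor; technique: Fluo4 calcium-sensitive dye fluorescence, kinetic, 1 Hz baseline; timing: Fluo4 dye loading 45 min at room temperature, 110 s recording; controls: assay buffer as low control, maximal DAMGO as high control; read-out: integrated baseline-normalised fluorescence ratio, converted to per-well B score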
TRPC4 potent: TRPC4 (mouse) allosteric potentiation | Q9QUQ5 | HEK293 TRPC4beta/mu-opioid, DAMGO EC20, Fluo-4 Ca2+ flux; active compounds read high | B-score at 10 µM | actives 0.42% (n = 310,000) | AID 2227;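 active = B-score of calcium response area above 5 SD of library B-scores, with initial fluorescence ratio within 5 SD of library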
TRPC6 inhibitor: inhibitors of mouse TRPC6 channel; Q61143; HEK293-TRPC6, membrane potential dye, ACh-evoked depolarization; active compounds read low; B-score at 10 µM; actives 1.1% (n = 310,000); AID 2553;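 active = B-score under library mean minus 3 SD, initial fluorescence not abnormally high, positive integrated signal ratio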;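 note: B-score derived from integrated fluorescence ratio over the kinetic read; more negative B-score means stronger inhibition of depolarization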
Large screens that a line does not name were inactive. In the library only some 2.3% were active in any assay of this set; here they are far more common.

O=C(COC(=O)/C=C/c1ccc(F)cc1)Nc1ccc2[nH]c(=O)[nH]c2c1	none
O=C(/C=C/c1ccccc1)N(c1ccccn1)C1CCCCC1	none
COc1ccc(C(CNC(=O)c2cncc(Br)c2)N(C)C)cc1 (stereo unspecified)	none (no result: TRPC4 block)
CC(NC(=O)c1ccccc1NC(=O)CN1CCc2ccccc2C1)c1ccccc1 (stereo unspecified)	TRPC4 potent 15
Nc1nc2ccccc2n1CCOc1ccc(Cl)cc1	TRPC4 block -7
O=[N+]([O-])c1ccc(C2(O)CN(c3ccccc3)C3=[N+]2CCS3)cc1 (stereo unspecified)	TRPC4 block -7, TRPC4 agonist 87
O=C(Nc1ccccn1)C(NS(=O)(=O)c1cccc2nsnc12)c1ccccc1 (stereo unspecified)	none
CSCCC(NC(=O)c1ccccc1Cl)C(=O)OCC(=O)N1CCCC1=O (stereo unspecified)	none
CCCn1c(N2CCN(S(=O)(=O)Cc3ccccc3)CC2)nc2ccccc21	TRPC4 potent 22
CC1CC(C)CN(CCCNC(=O)c2ccc3c(c2)N(Cc2ccccc2)C(=O)c2ccccc2S3=O)C1 (stereo unspecified)	TRPC4 agonist 85
CCc1ccc(CCC(=O)Nc2ccc(Cl)cc2)o1	none
Clc1ccc(OCCCNCc2ccccc2)c2ccccc12	TRPC4 agonist 56
O=C(OCC(=O)N1CCCC1=O)c1cccc(S(=O)(=O)N2CCOCC2)c1	none
CCOC(=O)c1cc(S(=O)(=O)N2CCCC2)cn1C	none
COc1ccccc1N(Cc1ccccc1)S(=O)(=O)c1cccc(C(=O)Nc2cc(C)ccn2)c1	none
COc1ccc(-c2nc(CS(=O)CC(=O)NCCCN3CCOCC3)c(C)o2)cc1OC (stereo unspecified)	none
Cc1csc2c(N3CCN(C(=O)NC(C)(C)C)CC3)ncnc12	TRPC4 agonist 84
O=C(COc1cccc(C(F)(F)F)c1)Nc1ccc(S(=O)(=O)N2CCCC2)cc1	none
Nc1nc(Cl)nc2c1ncn2[C@@H]1O[C@H](CO)[C@@H](O)[C@H]1O	TRPC4 agonist 50
Cc1ccc(NC(=O)CNc2ccccc2CN(C)C2CCCCC2)cc1	TRPC4 block -6
CN(CCCNC(=O)C1CCN(S(=O)(=O)N2CCC3(CC2)OCCO3)CC1)Cc1ccccc1	none
CN(CC(=O)NC1CCCc2ccccc21)C1CCCCC1 (stereo unspecified)	TRPC4 block -5
O=C(NCc1cccc(Br)c1)c1cc(-c2ccccc2)nn1CC1CC(c2cccc([N+](=O)[O-])c2)=NO1 (stereo unspecified)	none
COC(=O)c1ccc(NC(=O)C2CCCN(S(C)(=O)=O)C2)cc1 (stereo unspecified)	none
CCOc1ccc(OCc2ccc(C(=O)N3CCCCC3)o2)cc1	TRPC4 potent 10
O=C1CC(c2ccc(F)cc2)CC(O)=C1C=NCCN1CCNCC1 (stereo unspecified)	none
CC1CC(C)CN(CCCNC(=O)c2ccc(N3CCCC3=O)cc2)C1 (stereo unspecified)	TRPC4 potent 25
COc1ccc(C(C(=O)NC2CCCC2)N(C(=O)c2csnn2)C2CC2)cc1 (stereo unspecified)	none
Cc1ccc(SCC(=O)NCCc2ccc(F)cc2)cc1	none
CCc1ccc(NC(=O)N(CCN(C)C)C(C)c2cccnc2)cc1 (stereo unspecified)	TRPC4 agonist 72
Cc1ccc(S(=O)(=O)N(CC(=O)N/N=C/c2cccc(C)c2)c2cccc3cccnc23)cc1	none
CCCOc1ccc(Br)cc1/C=N/O	TRPC4 block -6
O=C(Nc1nccs1)c1ccc(NC(=O)C2CC=CCC2C(=O)O)cc1 (stereo unspecified)	none
CCOC(=O)C1(CC2CC2)CCN(Cc2ccc(O)c(Cl)c2)CC1	TRPC4 block -7, TRPC4 agonist 75
CC(COc1ccccc1)N1CCC(CO)(CCc2ccccc2)CC1 (stereo unspecified)	TRPC4 agonist 51
Cc1ccc(-c2cc(C(=O)NCCCN3CCCC3)c3ccccc3n2)cc1C	TRPC4 potent 15
CCCCN(CCCNC(=O)c1ccc(CS(=O)(=O)c2ccc(OC)cc2)o1)Cc1ccccc1	TRPC4 block -6
CCOC(=O)Cn1c(=O)oc2cc(S(=O)(=O)N3CCCC(C(=O)OCC)C3)ccc21 (stereo unspecified)	none
CCCN(CCC)CC(O)CN1C(=O)NC(C)(C)C1=O (stereo unspecified)	none
C(C#CCCCCCCCCC[n+]1ccccc1)#CCCCCCCCCC[n+]1ccccc1	TRPC4 agonist 84
CC(=O)N1CCN=C1SCc1ccc(C)cc1	none
CCCCn1c(NCCO)nc2ccccc21	TRPC4 block -6
CCOCCCNc1c2c(nc3cc(-c4ccc(F)cc4)nn13)CCC2	none
CC(=O)Nc1ccc(S(=O)(=O)Nc2nc3ccccc3nc2N2CCCCCC2)cc1	TRPC4 potent 12
CC(=O)Oc1c(C)cc(O)c2ccccc12	TRPC4 potent 17
COc1ccc(N(C(=O)c2snc(C(N)=O)c2N)C(C(=O)NCc2ccc(F)cc2)c2ccc(C)o2)c(OC)c1 (stereo unspecified)	none
Cc1cc(C)c(S(=O)(=O)NCC(=O)NCc2cc(=O)n(C)c(=O)n2C)c(C)c1	none
O=C1NC(c2ccccc2)=C(c2nc3ccccc3s2)C(c2ccccc2)N1 (stereo unspecified)	TRPC4 potent 19
COc1ccc(OC2CCN(S(=O)(=O)c3cccc(F)c3)CC2)cc1	TRPC4 potent 11
O=C(Nc1ccccc1)c1cc2ccc3ccccc3c2s1	none
COC(=O)c1cnc(SCc2ccc([N+](=O)[O-])cc2)n1C	none
CC(C)Cc1ccc(C(C)C(=O)Nc2ccc(O)cc2)cc1 (stereo unspecified)	TRPC4 agonist 52
CCC(CC)NCc1ccc2c(c1)c1ccccc1n2CC	none
CCC1=NN2C(=N)/C(=C\c3ccc(OCc4cc(=O)n5nc(CC)sc5n4)c(OC)c3)C(=O)N=C2S1	none
COc1ccc(N2CCN(C(=O)Cn3nnc(-c4ccc(OC)c(OC)c4)n3)CC2)cc1	none
O=c1oc2ccccc2c(N2CCCCC2)c1CN1CCCC1	none
Cc1ccc(Sc2ccc(CN3CCCC3)cc2[N+](=O)[O-])cc1	none
CCCn1c2ccc(F)cc2c2nnc(NN)nc21	TRPC4 potent 11
CCOC(=O)Cc1csc(NC(=O)NC2(C(F)(F)F)Oc3ccc(Cl)cc3O2)n1 (stereo unspecified)	none
CS(=O)(=O)N1CCC(Oc2ccccc2C(=O)NC(C2CC2)C2CC2)CC1	none
